According to ChEMBL document CHEMBL2331234, “Novel analgesic/anti-inflammatory agents: 1,5-diarylpyrrole nitrooxyalkyl ethers and related compounds as cyclooxygenase-2 inhibiting nitric oxide donors” (J Med Chem, 2013):
Active and inactive are the calls of the source. The rule behind the calls is not given here.

How the values were obtained:
Rattus norvegicus [1] = experiment: Antiinflammatory activity in Sprague-Dawley/Wistar rat assessed as decrease in carrageenan-induced hyperalgesia at 20 mg/kg, po administered 4 hrs after carrageenan-challenge measured after 120 mins (reference value: 31.4 +/- 3.7 g); format: functional
Rattus norvegicus [2] = experiment: Antiinflammatory activity in Sprague-Dawley/Wistar rat assessed as decrease in carrageenan-induced hyperalgesia at 20 mg/kg, po administered 4 hrs after carrageenan-challenge measured after 60 mins (reference value: 33.9 +/- 3.7 g); format: functional
Rattus norvegicus [3] = experiment: Antiinflammatory activity in Sprague-Dawley/Wistar rat assessed as decrease in carrageenan-induced hyperalgesia at 20 mg/kg, po administered 4 hrs after carrageenan-challenge measured after 30 mins (reference value: 34.8 +/- 3.0 g); format: functional
Mus musculus = experiment: Antinociceptive activity in po dosed Swiss albino mouse assessed as reduction in number of acetic acid-induced writhing counted 5 mins after acetic acid challenge counted for 10 mins; format: functional; conditions: read-out: MED
Procedure, shortened: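 Male Swiss albino mice (23-25 g) dosed orally, then given 0.6% acetic acid (10 mL/kg) ip. Stretching movements counted for 10 min, starting 5 min after the acetic acid. Control group received CMC. At least 7 mice/group; mean ± SEM, ANOVA with Fisher's PLSD.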

Aorta [4] = experiment: Vasorelaxant activity in Wistar rat endothelium-removed thoracic aortic rings assessed as reduction of KCl-induced vasoconstriction at 0.001 uM to 10 uM treated after KCl-challenge in presence of guanylate cyclase inhibitor 1H-[1,2,4]-oxadiazolo[4,3-a]quinoxalin-1-one; format: functional, tissue-based
Procedure, shortened: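 Endothelium-denuded aortic rings from male Wistar rats (250-350 g) were preincubated with ODQ 1 µM. Rings were contracted with KCl 30 mM, then given 3-fold increasing concentrations from 1 nM to 10 µM. Emax is the % relaxation of KCl tone. pIC50 was calculated when efficacy reached 50%, from 6-10 experiments.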

Aorta [5] = experiment: Vasorelaxant activity in Wistar rat endothelium-removed thoracic aortic rings assessed as reduction of KCl-induced vasoconstriction treated after KCl-challenge; format: functional, tissue-based
Procedure, shortened: (§1)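 Thoracic aortic rings from male Wistar rats (250-350 g), endothelium removed by rubbing; removal confirmed as <10% relaxation to ACh 10 µM in KCl 30 mM-contracted rings. Rings contracted with KCl 30 mM; at plateau, 3-fold increasing compound concentrations (1 nM-10 µM) added. Isometric tension recorded. Emax given as % of KCl tone; pIC50 as -log molar concentration halving that tone. 6-10 experiments; also run with ODQ 1 µM.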

Aorta [6] = experiment: Vasorelaxant activity in Wistar rat endothelium-removed thoracic aortic rings assessed as reduction of KCl-induced vasoconstriction at 0.001 uM to 10 uM treated after KCl-challenge relative to control; format: functional; procedure, shortened: as §1
J774 = experiment: Selectivity index, ratio of IC50 for COX1 in mouse J774 cells […]; format: cell-based
[7] = biological target: T1, Prostaglandin G/H synthase 1 (Mus musculus, UniProt P22437); experiment: Inhibition of arachidonic acid-induced COX1 activity in mouse J774 cells assessed as decrease in PGE2 levels incubated for 15 mins prior to arachidonic acid-challenge measured after 30 mins by RIA; format: cell-based
T1 sequence (P22437 whole entry): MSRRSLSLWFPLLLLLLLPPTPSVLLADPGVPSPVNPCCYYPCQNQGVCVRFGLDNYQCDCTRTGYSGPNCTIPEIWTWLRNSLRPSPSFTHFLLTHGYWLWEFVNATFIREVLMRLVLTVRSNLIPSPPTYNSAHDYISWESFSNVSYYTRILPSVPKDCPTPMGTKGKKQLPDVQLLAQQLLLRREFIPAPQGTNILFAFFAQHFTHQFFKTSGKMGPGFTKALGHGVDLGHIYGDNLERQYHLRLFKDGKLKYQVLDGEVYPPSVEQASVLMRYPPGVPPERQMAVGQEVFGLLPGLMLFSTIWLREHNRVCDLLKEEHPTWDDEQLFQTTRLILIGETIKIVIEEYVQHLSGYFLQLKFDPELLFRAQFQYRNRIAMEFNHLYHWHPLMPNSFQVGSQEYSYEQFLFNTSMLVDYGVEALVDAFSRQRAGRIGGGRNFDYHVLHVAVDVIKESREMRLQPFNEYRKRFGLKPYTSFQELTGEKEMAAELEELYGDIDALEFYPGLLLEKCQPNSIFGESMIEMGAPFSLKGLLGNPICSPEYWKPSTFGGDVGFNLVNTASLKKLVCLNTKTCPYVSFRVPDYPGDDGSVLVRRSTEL
Procedure, shortened: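 Cells were in DMEM with 10% FBS and adhered for 2 h at 37 °C. They were pretreated with compound (10 µM; 0.1-1 µM where inhibition exceeded 50%) for 15 min, then given 15 µM arachidonic acid for 30 min at 37 °C. Supernatant PGE2 was measured by RIA. Triplicate wells were used and the mean of three experiments reported. IC50 came from a variable-slope sigmoidal fit.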

Rattus norvegicus [8] = experiment: Antiinflammatory activity in Sprague-Dawley/Wistar rat assessed as decrease in carrageenan-induced paw edema at 20 mg/kg, po administered 3 hrs 30 mins after carrageenan-challenge measured after 60 mins (reference value: 2.48 +/- 0.06 mL); format: functional
[9] = biological target: T2, Prostaglandin G/H synthase 2 (Mus musculus, UniProt Q05769); experiment: Inhibition of Escherichia coli lipopolysaccharide-induced COX2 activity in mouse J774 cells assessed as decrease in PGE2 levels after 24 hrs by RIA; format: cell-based
T2 sequence (Q05769 whole entry): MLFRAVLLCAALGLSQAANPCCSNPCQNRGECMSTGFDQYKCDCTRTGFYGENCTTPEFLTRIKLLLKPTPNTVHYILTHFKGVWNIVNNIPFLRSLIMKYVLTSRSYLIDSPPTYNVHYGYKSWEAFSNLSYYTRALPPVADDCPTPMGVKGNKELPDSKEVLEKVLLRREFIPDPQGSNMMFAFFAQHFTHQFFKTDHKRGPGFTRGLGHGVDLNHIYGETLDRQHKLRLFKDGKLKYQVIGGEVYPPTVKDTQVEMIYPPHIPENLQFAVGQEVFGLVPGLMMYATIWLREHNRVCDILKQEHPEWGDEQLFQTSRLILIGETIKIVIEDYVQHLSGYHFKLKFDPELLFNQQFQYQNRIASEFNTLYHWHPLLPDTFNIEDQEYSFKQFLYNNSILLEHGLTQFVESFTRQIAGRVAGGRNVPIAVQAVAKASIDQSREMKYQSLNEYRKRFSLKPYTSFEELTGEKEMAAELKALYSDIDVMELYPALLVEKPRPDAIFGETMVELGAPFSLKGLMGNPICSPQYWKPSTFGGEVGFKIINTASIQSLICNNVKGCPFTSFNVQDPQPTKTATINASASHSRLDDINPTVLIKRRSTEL
Procedure, shortened: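 Adhered cells in DMEM/10% FBS were stimulated with E. coli LPS 10 µg/mL for 24 h with compound present at 0.01-10 µM. Supernatant PGE2 was measured by RIA. IC50 came from a variable-slope sigmoidal fit.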

Rattus norvegicus [10] = experiment: Antiinflammatory activity in Sprague-Dawley/Wistar rat assessed as decrease in carrageenan-induced hyperalgesia at 40 mg/kg, po administered 4 hrs after carrageenan-challenge measured after 30 mins (reference value: 34.8 +/- 3.0 g); format: functional
Rattus norvegicus [11] = experiment: Antiinflammatory activity in Sprague-Dawley/Wistar rat assessed as decrease in carrageenan-induced paw edema at 40 mg/kg, po administered 3 hrs 30 mins after carrageenan-challenge measured after 60 mins (reference value: 2.48 +/- 0.06 mL); format: functional
Rattus norvegicus [12] = experiment: Antiinflammatory activity in Sprague-Dawley/Wistar rat assessed as decrease in carrageenan-induced hyperalgesia at 40 mg/kg, po administered 4 hrs after carrageenan-challenge measured after 120 mins (reference value: 31.4 +/- 3.7 g); format: functional
Rattus norvegicus [13] = experiment: Antiinflammatory activity in Sprague-Dawley/Wistar rat assessed as decrease in carrageenan-induced hyperalgesia at 40 mg/kg, po administered 4 hrs after carrageenan-challenge measured after 60 mins (reference value: 33.9 +/- 3.7 g); format: functional

Compound | Activity (Rattus norvegicus [1]) | Activity (Rattus norvegicus [2]) | Activity (Rattus norvegicus [3]) | minimal effective dose (Mus musculus) | Activity (Aorta [4]) | IC50 (Aorta [5]) | pIC50 (Aorta [5]) | Emax (Aorta [6]) | Ratio IC50 (J774) | IC50 [7] | Activity (Rattus norvegicus [8]) | IC50 [9] | Activity (Rattus norvegicus [10]) | Activity (Rattus norvegicus [11]) | Activity (Rattus norvegicus [12]) | Activity (Rattus norvegicus [13]) | Activity (Aorta [5])
Cc1c(CCOCCCO[N+](=O)[O-])cc(-c2ccc(S(C)(=O)=O)cc2)n1-c1ccccc1 | 45.6 g | 51.6 g | 53.7 g | 20 mg/kg | inactive | ≥ 10 µM | Dose-dependent effect | 48% | > 667 | > 10 µM | 1.8 mL |  |  |  |  |  | 
Cc1c(CCOCCCO)cc(-c2ccc(S(C)(=O)=O)cc2)n1-c1ccc(F)cc1 |  |  |  |  |  |  |  | inactive | > 10.6 | > 10 µM |  |  |  |  |  |  | 
Cc1c(CCOCCCO[N+](=O)[O-])cc(-c2ccc(S(C)(=O)=O)cc2)n1-c1ccc(F)cc1 |  |  |  |  |  |  |  | inactive | > 52.6 | > 10 µM |  |  |  |  |  |  | 
Cc1c(CCOCCCO)cc(-c2ccc(S(C)(=O)=O)cc2)n1-c1cccc(F)c1 |  |  |  |  |  |  |  | inactive | 15.4 | 3.7 µM |  | 0.24 µM |  |  |  |  | 
Cc1c(CCOCCCO)cc(-c2ccc(S(C)(=O)=O)cc2)n1-c1ccccc1 | 46.6 g | 50.3 g | 52.9 g | 20 mg/kg |  |  |  | inactive | > 1.11 | > 10 µM | 1.86 mL | 8.99 µM |  |  |  |  | 
Cc1c(CCOCCO[N+](=O)[O-])cc(-c2ccc(S(C)(=O)=O)cc2)n1-c1ccc(F)c(F)c1 | 38.8 g | 46.9 g | 44.6 g | 20 mg/kg | inactive | ≥ 10 µM | Dose-dependent effect |  | > 10.9 | > 10 µM | 2.19 mL |  | 49.5 g | 2.1 mL | 35.3 g | 42.5 g | 
Cc1c(CCOCCO)cc(-c2ccc(S(C)(=O)=O)cc2)n1-c1ccccc1 | 37.8 g | 49.2 g | 56.6 g | 10 mg/kg |  |  |  | inactive |  | > 10 µM | 1.34 mL |  |  |  |  |  | 
Cc1c(CCOCCO[N+](=O)[O-])cc(-c2ccc(S(C)(=O)=O)cc2)n1-c1ccccc1 | 48.7 g | 55.3 g | 54.2 g | 10 mg/kg | inactive | 6.03 µM |  |  | > 588 | > 10 µM | 1.45 mL |  |  |  |  |  | Dose-dependent effect
Cc1c(CCOCCO)cc(-c2ccc(S(C)(=O)=O)cc2)n1-c1cccc(F)c1 | 37.2 g | 48.6 g | 46.9 g | 20 mg/kg |  |  |  | inactive | > 217 | > 10 µM | 2.46 mL |  | 51.4 g | 2.12 mL | 39.5 g | 45.3 g | 
Cc1c(CCOCCCO[N+](=O)[O-])cc(-c2ccc(S(C)(=O)=O)cc2)n1-c1cccc(F)c1 |  |  |  |  |  |  |  | inactive | 126 | 2.9 µM |  | 0.023 µM |  |  |  |  | 
O=[N+]([O-])OCC(CO[N+](=O)[O-])O[N+](=O)[O-] [NITROGLYCERIN] |  |  |  |  |  |  |  | 93% |  |  |  |  |  |  |  |  | 
Cc1c(CCOCCO)cc(-c2ccc(S(C)(=O)=O)cc2)n1-c1ccc(F)c(F)c1 | 41.4 g | 46.7 g | 43.6 g | 20 mg/kg |  |  |  | inactive | > 23.8 | > 10 µM | 2.16 mL |  | 53.2 g | 1.96 mL | 49.3 g | 55.2 g | 
